pIC50: −log10 of the molar value. In brackets after ≈: the same amount, converted by molar mass. Activity calls are given as the source filed them. No cut-off for these calls is given here.
What was measured:
Staphylococcus aureus [1] = assay: Antibacterial activity against Staphylococcus aureus after 18 hrs by microdilution broth method; format: functional
Method in brief: (§1)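 Reference strains: S. aureus ATCC 29213, methicillin-resistant S. aureus ATCC 700787, P. aeruginosa ATCC 27853 and C. albicans ATCC 44506. Method as previously described elsewhere.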

Staphylococcus aureus [2] = assay: Antibacterial activity against methicillin-resistant Staphylococcus aureus after 18 hrs by microdilution broth method; format: functional; method in brief: as §1
Candida albicans = assay: Antifungal activity against Candida albicans after 18 hrs by microdilution broth method; format: functional, organism-based; method in brief: as §1
Pseudomonas aeruginosa = assay: Antibacterial activity against Pseudomonas aeruginosa after 18 hrs by microdilution broth method; format: functional, organism-based; method in brief: as §1
PANC-1 [3] = assay: Cytotoxicity against human PANC1 cells at 5.2 uM after 48 hrs by MTT assay; format: functional, cell-based
DLD-1 [4] = assay: Cytotoxicity against human DLD1 cells at 5.2 uM after 48 hrs by MTT assay; format: functional, cell-based
NCI/ADR-RES [5] = assay: Cytotoxicity against human NCI/ADR-RES cells at 5.2 uM after 48 hrs by MTT assay; format: functional, cell-based
[6] = target: Induced myeloid leukemia cell differentiation protein Mcl-1 (Homo sapiens, UniProt Q07820); assay: Inhibition of MCL1 binding to Bak by FRET assay
Chain of Induced myeloid leukemia cell differentiation protein Mcl-1 (Q07820 whole entry): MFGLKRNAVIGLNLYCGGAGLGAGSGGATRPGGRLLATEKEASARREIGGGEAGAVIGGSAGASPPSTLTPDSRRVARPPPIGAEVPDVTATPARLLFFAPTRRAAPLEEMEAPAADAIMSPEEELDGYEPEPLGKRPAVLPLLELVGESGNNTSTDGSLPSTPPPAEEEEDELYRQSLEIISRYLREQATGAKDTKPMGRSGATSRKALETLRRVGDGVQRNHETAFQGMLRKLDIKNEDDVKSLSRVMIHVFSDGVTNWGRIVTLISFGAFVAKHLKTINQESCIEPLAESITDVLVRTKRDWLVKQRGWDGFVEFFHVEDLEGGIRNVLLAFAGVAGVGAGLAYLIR

NCI/ADR-RES [7] = assay: Cytotoxicity against human NCI/ADR-RES cells after 48 hrs by MTT assay; format: functional, cell-based
Method in brief: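 NCI/ADR-RES (formerly MCF-7/ADR) is a multidrug-resistant human ovarian carcinoma line from the NCI-Frederick tumor/cell line repository. It was scored for inhibition of proliferation using a previously described protocol. Each sample was run at least three times to derive the final IC50.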

Histone deacetylase 1 = Histone deacetylase 1 (Homo sapiens, UniProt Q13547); assay: Inhibition of human HDAC1 assessed as [3H]acetate release after 90 mins by scintillation counting
Chain of Histone deacetylase 1 (Q13547 whole entry): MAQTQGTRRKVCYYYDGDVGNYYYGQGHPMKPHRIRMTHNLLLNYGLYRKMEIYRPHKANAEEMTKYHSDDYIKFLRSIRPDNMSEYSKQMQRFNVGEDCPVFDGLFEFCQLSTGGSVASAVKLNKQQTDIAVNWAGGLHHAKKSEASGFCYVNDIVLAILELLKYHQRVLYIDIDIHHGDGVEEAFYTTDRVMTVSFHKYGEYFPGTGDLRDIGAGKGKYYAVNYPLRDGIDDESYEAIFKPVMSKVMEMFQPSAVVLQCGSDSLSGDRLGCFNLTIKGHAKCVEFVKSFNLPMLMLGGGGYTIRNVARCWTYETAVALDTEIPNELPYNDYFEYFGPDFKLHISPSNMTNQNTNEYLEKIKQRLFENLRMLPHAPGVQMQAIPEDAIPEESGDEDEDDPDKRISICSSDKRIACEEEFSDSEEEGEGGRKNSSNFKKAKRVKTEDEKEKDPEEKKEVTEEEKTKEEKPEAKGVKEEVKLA

PANC-1 [8] = assay: Cytotoxicity against human PANC1 cells at 6.4 uM after 48 hrs by MTT assay; format: functional, cell-based
DLD-1 [9] = assay: Cytotoxicity against human DLD1 cells at 6.4 uM after 48 hrs by MTT assay; format: functional, cell-based

| Compound | MIC (Staphylococcus aureus [1]) | MIC (Staphylococcus aureus [2]) | Activity (Candida albicans) | Activity (Pseudomonas aeruginosa) | Activity (PANC-1 [3]) | Activity (DLD-1 [4]) | Activity (NCI/ADR-RES [5]) | pIC50 [6] | Activity (NCI/ADR-RES [7]) | Activity (Histone deacetylase 1) | Activity (Staphylococcus aureus [1]) | Activity (PANC-1 [8]) | Activity (Staphylococcus aureus [2]) | Activity (DLD-1 [9]) | Activity [6] | pIC50 (NCI/ADR-RES [7]) | pIC50 (Histone deacetylase 1) |
| --- | --- | --- | --- | --- | --- | --- | --- | --- | --- | --- | --- | --- | --- | --- | --- | --- | --- |
| CCC[C@@H](O)Cc1c(Br)c(O)c2c(=O)c3c(O)c(Br)c(O)c4c5c(O)c(Br)c(O)c6c(=O)c7c(O)c(Br)c(C[C@H](O)CCC)c8c1c2c(c34)c(c65)c78 [GYMNOCHROME F] | 12.5 µg/mL (≈ 13 µM) | 12.5 µg/mL (≈ 13 µM) | inactive | inactive | inactive | inactive | inactive | 5.48 | – | – | – | – | – | – | – | – | – |
| O=C(O)c1cc(O)c2c(c1)C(=O)c1cc(O)c(Br)c(O)c1C2=O | – | – | inactive | inactive | inactive | inactive | inactive | – | inactive | inactive | inactive | inactive | inactive | inactive | inactive | – | – |
| O=C(O)c1cc(O)c2c(c1)C(=O)c1cc(O)cc(O)c1C2=O | – | – | inactive | inactive | inactive | inactive | inactive | – | inactive | inactive | inactive | inactive | inactive | inactive | inactive | – | – |
| CCC[C@@H](O)Cc1c(Br)c(O)c2c(=O)c3c(O)cc(O)c4c5c(O)cc(O)c6c(=O)c7c(O)c(Br)c(C[C@H](C)O)c8c1c2c(c34)c(c65)c78 [GYMNOCHROME E] | 25 µg/mL (≈ 32.1 µM) | 25 µg/mL (≈ 32.1 µM) | inactive | inactive | – | – | – | – | – | – | – | inactive | – | inactive | – | 5.46 | 4.96 |

Source: ChEMBL document CHEMBL1157063, “Gymnochromes E and F, cytotoxic phenanthroperylenequinones from a deep-water crinoid, Holopus rangii” (J Nat Prod, 2010)
